Bioassay records deposited in PubChem BioAssay by several laboratories.
Shown are actives, neighbours in structure and some others; about 1.7% of the full set was active somewhere.
Dynein cargo inh: dynein cargo transport inhibition. 3617.4 mouse cells, GR-EGFP nuclear translocation imaging; test concentration mostly 20 µM; stimulated with dexamethasone, 1 µM; hits give low values. z-score, hits read low. 220,000 compounds, 0.47% hits. AID 1381;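 active = plate z-score of nuclear minus cytoplasmic receptor signal below a set negative limit, without overly bright fluorescence or cell loss, cut at about -3.5 in these data, passing the limit was not always enough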;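 also: z-score of nuclear minus cytoplasmic ring GR-EGFP intensity difference per well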
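Buffer or medium: tet-free, stripped-serum medium; reagent: dexamethasone at 1.0 µM final, 30 min; incubation: 48 h induction, 1 h compound, 30 min dex at 37 °C; measured by: formaldehyde fixation, Hoechst nuclear stain, 10x automated fluorescence imaging; read-out: nuclear-to-cytoplasmic GR-EGFP distribution per well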
Hsp70 act: transcriptional activators of Hsp70; HeLa Hsp70 promoter luciferase reporter, luminescence; scaled: vehicle 0, proteasome-inhibitor control 100%; 200,000 compounds, 0.04% hits; activation, % at 10 µM;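 active = activation above the mean across all tested compounds plus 3 SD, cutoff set per campaign, cut at about 5.5% in these data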;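 also: 100% = MG132 at 30 µM as the positive control and 0% = DMSO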
EP2 modulator: modulates human prostaglandin E2 receptor EP2 signaling; P43116; EP2-expressing cells, cAMP HTRF FRET, PGE2 co-stimulation; induction, % at 25 µM; 260,000 compounds, 0.83% hits; AID 940;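 active = compounds whose cAMP rise, as percent of the full-agonist control response, exceeds 60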;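 also: rat C6 glioma line stably carrying human EP2 under a CMV promoter; the protocol text gives 20 µM as final concentration; 100% = response of wells given 1 µM PGE2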
Target sequence (P43116 whole entry, looked up): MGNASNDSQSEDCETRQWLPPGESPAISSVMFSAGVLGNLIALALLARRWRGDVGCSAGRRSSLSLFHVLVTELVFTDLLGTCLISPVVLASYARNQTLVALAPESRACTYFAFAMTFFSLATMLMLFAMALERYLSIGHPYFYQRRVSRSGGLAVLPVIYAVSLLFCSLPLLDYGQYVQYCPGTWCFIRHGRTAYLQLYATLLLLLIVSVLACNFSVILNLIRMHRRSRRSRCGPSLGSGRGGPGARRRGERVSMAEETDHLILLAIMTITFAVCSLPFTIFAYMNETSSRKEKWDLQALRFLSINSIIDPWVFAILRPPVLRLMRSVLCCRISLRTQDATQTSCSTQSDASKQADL
EP2 antag: EP2 receptor (human) inhibition; C6 glioma cells expressing human EP2, cAMP TR-FRET; cells stimulated with saturating PGE2; 260,000 compounds, 0.52% hits; inhibition, % at 25 µM; AID 1422;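 active = percent inhibition above 40 after rounding to a whole number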;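 also: rat C6 glioma host cells with rolipram phosphodiesterase inhibitor present; the protocol text gives 20 µM as final concentration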
Dynein inh conf: dynein cargo transport inhibition, confirmation; 3617.4 GR-EGFP nuclear translocation imaging, dexamethasone-induced; 1,000 compounds, 69% hits; AID 463116; shares compounds with Dynein cargo inh; calls only at 20 µM;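 active = inhibition of receptor movement into the nucleus at or above a set limit in both runs, with normal cell brightness and cell count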;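 also: dexamethasone at 1 µM final in well for 30 min; nuclear minus cytoplasmic GR-EGFP mean intensity difference in channel 2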
* = called active by the depositor; i = inactive; / = no result shown; + = active, no number.

SMILES | Dynein cargo inh | Hsp70 act | EP2 modulator | EP2 antag | Dynein inh conf
O=C(c1ccccc1)c1c[nH]c(C(=O)C(Cl)(Cl)Cl)c1 | 0.24 | 0 | -25 | 16 | /
Cc1cc(NC(=O)c2ccc3c(c2)C(=O)N(C2CCCCC2)C3=O)no1 | 1.8 | 0 | 17 | 18 | /
COc1ccc(OC)c([C@@H]2C[C@H](C(=O)NCc3ccco3)N(C)S(=O)(=O)N2)c1 | / | / | 17 | / | /
CCOC(=O)C(C)Sc1nc(-c2ccccc2)nc2ccc(F)cc12 (configuration not stated) | -0.09 | 0 | -10 | 17 | /
CC(C)(C)c1ccc(C(=O)CC(Sc2ccc(Cl)cc2)C(=O)O)cc1 (configuration not stated) | -4.6* | 0 | -26 | 8 | +
NS(=O)(=O)c1ccc(-n2nc(C(=O)O)cc2-c2ccc(Cl)cc2)cc1 | 0.02 | 0 | 5 | 3 | /
O=C(Cc1cccs1)Nc1nc(-c2ccc(F)cc2F)cs1 | -3.5* | 0 | -65 | 19 | i
COc1ccc(C(=O)C(CN2CCCC2)c2ccccc2)cc1 (configuration not stated) | -4.3* | 0 | 6 | 14 | +
CCC(=O)OCCNc1cc(SCCC(=O)OC)c2nonc2c1[N+](=O)[O-] | -5.6* | 0 | -84 | 4 | +
